Reference: ChEMBL document CHEMBL1155459, “On-bead screening of a combinatorial fumaric acid derived peptide library yields antiplasmodial cysteine protease inhibitors with unusual peptide sequences” (J Med Chem, 2009)
Peptide text beside a SMILES is read from it.

Legend:
[1] = target: Rhodesain (Trypanosoma brucei rhodesiense) (UniProt Q95PM0); assay: Inhibition of Trypanosoma brucei rhodesiense rhodesain after 12 hrs by fluorescence spectroscopy-based on-bead assay; set-up: concentration or dose not given beside the values; conditions: concentration not given here
Summary of the method: (§1)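 Library members on resin (PEGA, theoretical loading 0.40 mmol/g; added as DMSO suspension, 0.64 mM final inhibitor) preincubated with enzyme 12 h, then Cbz-Phe-Arg-AMC 40 μM added; AMC release followed by fluorescence (ex 380/em 460 nm). Kinetics compared with inhibitor-free amino-PEGA resin.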

[2] = Inhibition of Plasmodium falciparum falcipain-2 after 12 hrs by fluorescence spectroscopy-based on-bead assay; set-up: concentration or dose not given beside the values; conditions: concentration not given here; summary of the method: as §1

Rhodesain (Trypanosoma brucei rhodesiense), sequence (Q95PM0 1-450): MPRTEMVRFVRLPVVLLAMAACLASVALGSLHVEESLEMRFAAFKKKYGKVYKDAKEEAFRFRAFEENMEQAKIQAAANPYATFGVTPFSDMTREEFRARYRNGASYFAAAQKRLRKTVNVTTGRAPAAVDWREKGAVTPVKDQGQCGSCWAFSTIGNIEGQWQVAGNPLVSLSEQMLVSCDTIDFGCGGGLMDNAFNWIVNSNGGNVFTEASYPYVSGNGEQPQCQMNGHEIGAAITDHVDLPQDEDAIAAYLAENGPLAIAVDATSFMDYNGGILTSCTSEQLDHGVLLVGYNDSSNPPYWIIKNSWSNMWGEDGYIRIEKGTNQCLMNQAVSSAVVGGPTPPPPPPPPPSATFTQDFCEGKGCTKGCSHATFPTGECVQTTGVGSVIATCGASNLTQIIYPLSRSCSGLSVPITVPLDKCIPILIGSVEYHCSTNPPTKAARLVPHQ

SMILES | inhibition [1] | inhibition [2]
CC(C)[C@H](NC(=O)[C@@H](NC(=O)[C@@H](NC(=O)[C@H](C)NC(=O)/C=C/C(=O)NCC(=O)NCC(=O)N[C@@H](Cc1ccccc1)C(=O)O)c1ccccc1)C(C)C)C(N)=O (HELM PEPTIDE1{[O=C(/C=C/C(=O)[*:2])NCC(=O)NCC(=O)N[C@@H](Cc1ccccc1)C(=O)O].A.[Phg].V.V.[am]}$$$$V2.0) | 36% | 56%
CC(C)[C@H](NC(=O)[C@H](C)NC(=O)[C@H](Cc1ccccc1)NC(=O)[C@H](Cc1ccccc1)NC(=O)/C=C/C(=O)NCC(=O)NCC(=O)N[C@@H](Cc1ccccc1)C(=O)O)C(N)=O (HELM PEPTIDE1{[O=C(/C=C/C(=O)[*:2])NCC(=O)NCC(=O)N[C@@H](Cc1ccccc1)C(=O)O].F.F.A.V.[am]}$$$$V2.0) | 47% | 43%
CC(C)C[C@H](NC(=O)[C@H](Cc1ccccc1)NC(=O)[C@H](Cc1ccccc1)NC(=O)/C=C/C(=O)NCC(=O)NCC(=O)N[C@@H](Cc1ccccc1)C(=O)O)C(=O)N[C@H](C(N)=O)C(C)C (HELM PEPTIDE1{[O=C(/C=C/C(=O)[*:2])NCC(=O)NCC(=O)N[C@@H](Cc1ccccc1)C(=O)O].F.F.L.V.[am]}$$$$V2.0) | 52% | 41%
CC(C)[C@H](NC(=O)[C@@H](NC(=O)[C@H](Cc1ccccc1)NC(=O)[C@H](Cc1ccccc1)NC(=O)/C=C/C(=O)NCC(=O)NCC(=O)N[C@@H](Cc1ccccc1)C(=O)O)C(C)C)C(N)=O (HELM PEPTIDE1{[O=C(/C=C/C(=O)[*:2])NCC(=O)NCC(=O)N[C@@H](Cc1ccccc1)C(=O)O].F.F.V.V.[am]}$$$$V2.0) | 51% | 60%
CC[C@H](C)[C@H](NC(=O)[C@H](Cc1ccccc1)NC(=O)/C=C/C(=O)NCC(=O)NCC(=O)N[C@@H](Cc1ccccc1)C(=O)O)C(=O)N[C@@H](C)C(=O)N[C@H](C(N)=O)C(C)C (HELM PEPTIDE1{[O=C(/C=C/C(=O)[*:2])NCC(=O)NCC(=O)N[C@@H](Cc1ccccc1)C(=O)O].F.I.A.V.[am]}$$$$V2.0) | 30% | 52%
CC[C@H](C)[C@H](NC(=O)[C@H](Cc1ccccc1)NC(=O)/C=C/C(=O)NCC(=O)NCC(=O)N[C@@H](Cc1ccccc1)C(=O)O)C(=O)N[C@@H](CC(C)C)C(=O)N[C@H](C(N)=O)C(C)C (HELM PEPTIDE1{[O=C(/C=C/C(=O)[*:2])NCC(=O)NCC(=O)N[C@@H](Cc1ccccc1)C(=O)O].F.I.L.V.[am]}$$$$V2.0) | 73% | 58%
CC[C@H](C)[C@H](NC(=O)[C@H](Cc1ccccc1)NC(=O)/C=C/C(=O)NCC(=O)NCC(=O)N[C@@H](Cc1ccccc1)C(=O)O)C(=O)N[C@H](C(=O)N[C@H](C(N)=O)C(C)C)C(C)C (HELM PEPTIDE1{[O=C(/C=C/C(=O)[*:2])NCC(=O)NCC(=O)N[C@@H](Cc1ccccc1)C(=O)O].F.I.V.V.[am]}$$$$V2.0) | 50% | 58%
CC(C)C[C@H](NC(=O)[C@H](Cc1ccccc1)NC(=O)/C=C/C(=O)NCC(=O)NCC(=O)N[C@@H](Cc1ccccc1)C(=O)O)C(=O)N[C@@H](C)C(=O)N[C@H](C(N)=O)C(C)C (HELM PEPTIDE1{[O=C(/C=C/C(=O)[*:2])NCC(=O)NCC(=O)N[C@@H](Cc1ccccc1)C(=O)O].F.L.A.V.[am]}$$$$V2.0) | 71% | 45%
CC(C)C[C@H](NC(=O)[C@H](Cc1ccccc1)NC(=O)/C=C/C(=O)NCC(=O)NCC(=O)N[C@@H](Cc1ccccc1)C(=O)O)C(=O)N[C@H](C(=O)N[C@H](C(N)=O)C(C)C)C(C)C (HELM PEPTIDE1{[O=C(/C=C/C(=O)[*:2])NCC(=O)NCC(=O)N[C@@H](Cc1ccccc1)C(=O)O].F.L.V.V.[am]}$$$$V2.0) | 58% | 46%
CC(C)[C@H](NC(=O)[C@H](C)NC(=O)[C@@H](NC(=O)[C@H](Cc1ccccc1)NC(=O)/C=C/C(=O)NCC(=O)NCC(=O)N[C@@H](Cc1ccccc1)C(=O)O)C1CCCCC1)C(N)=O (HELM PEPTIDE1{[O=C(/C=C/C(=O)[*:2])NCC(=O)NCC(=O)N[C@@H](Cc1ccccc1)C(=O)O].F.[O=C([C@@H](N[*:1])C1CCCCC1)[*:2]].A.V.[am]}$$$$V2.0) | 48% | 65%
CC(C)C[C@H](NC(=O)[C@@H](NC(=O)[C@H](Cc1ccccc1)NC(=O)/C=C/C(=O)NCC(=O)NCC(=O)N[C@@H](Cc1ccccc1)C(=O)O)C1CCCCC1)C(=O)N[C@H](C(N)=O)C(C)C (HELM PEPTIDE1{[O=C(/C=C/C(=O)[*:2])NCC(=O)NCC(=O)N[C@@H](Cc1ccccc1)C(=O)O].F.[O=C([C@@H](N[*:1])C1CCCCC1)[*:2]].L.V.[am]}$$$$V2.0) | 57% | 40%
CC(C)[C@H](NC(=O)[C@@H](NC(=O)[C@@H](NC(=O)[C@H](Cc1ccccc1)NC(=O)/C=C/C(=O)NCC(=O)NCC(=O)N[C@@H](Cc1ccccc1)C(=O)O)C1CCCCC1)C(C)C)C(N)=O (HELM PEPTIDE1{[O=C(/C=C/C(=O)[*:2])NCC(=O)NCC(=O)N[C@@H](Cc1ccccc1)C(=O)O].F.[O=C([C@@H](N[*:1])C1CCCCC1)[*:2]].V.V.[am]}$$$$V2.0) | 49% | 48%
CC(C)[C@H](NC(=O)[C@H](C)NC(=O)[C@@H](NC(=O)[C@H](Cc1ccccc1)NC(=O)/C=C/C(=O)NCC(=O)NCC(=O)N[C@@H](Cc1ccccc1)C(=O)O)c1ccccc1)C(N)=O (HELM PEPTIDE1{[O=C(/C=C/C(=O)[*:2])NCC(=O)NCC(=O)N[C@@H](Cc1ccccc1)C(=O)O].F.[Phg].A.V.[am]}$$$$V2.0) | 51% | 62%
CC(C)C[C@H](NC(=O)[C@@H](NC(=O)[C@H](Cc1ccccc1)NC(=O)/C=C/C(=O)NCC(=O)NCC(=O)N[C@@H](Cc1ccccc1)C(=O)O)c1ccccc1)C(=O)N[C@H](C(N)=O)C(C)C (HELM PEPTIDE1{[O=C(/C=C/C(=O)[*:2])NCC(=O)NCC(=O)N[C@@H](Cc1ccccc1)C(=O)O].F.[Phg].L.V.[am]}$$$$V2.0) | 71% | 40%
CC(C)[C@H](NC(=O)[C@@H](NC(=O)[C@@H](NC(=O)[C@H](Cc1ccccc1)NC(=O)/C=C/C(=O)NCC(=O)NCC(=O)N[C@@H](Cc1ccccc1)C(=O)O)c1ccccc1)C(C)C)C(N)=O (HELM PEPTIDE1{[O=C(/C=C/C(=O)[*:2])NCC(=O)NCC(=O)N[C@@H](Cc1ccccc1)C(=O)O].F.[Phg].V.V.[am]}$$$$V2.0) | 68% | 35%
CC(C)[C@H](NC(=O)[C@H](C)NC(=O)[C@H](Cc1ccccc1)NC(=O)[C@H](CC(N)=O)NC(=O)/C=C/C(=O)NCC(=O)NCC(=O)N[C@@H](Cc1ccccc1)C(=O)O)C(N)=O (HELM PEPTIDE1{[O=C(/C=C/C(=O)[*:2])NCC(=O)NCC(=O)N[C@@H](Cc1ccccc1)C(=O)O].N.F.A.V.[am]}$$$$V2.0) | 66% | 61%
CC(C)[C@H](NC(=O)[C@@H](NC(=O)[C@H](Cc1ccccc1)NC(=O)[C@H](CC(N)=O)NC(=O)/C=C/C(=O)NCC(=O)NCC(=O)N[C@@H](Cc1ccccc1)C(=O)O)C(C)C)C(N)=O (HELM PEPTIDE1{[O=C(/C=C/C(=O)[*:2])NCC(=O)NCC(=O)N[C@@H](Cc1ccccc1)C(=O)O].N.F.V.V.[am]}$$$$V2.0) | 28% | 40%
CC[C@H](C)[C@H](NC(=O)[C@H](CC(N)=O)NC(=O)/C=C/C(=O)NCC(=O)NCC(=O)N[C@@H](Cc1ccccc1)C(=O)O)C(=O)N[C@@H](C)C(=O)N[C@H](C(N)=O)C(C)C (HELM PEPTIDE1{[O=C(/C=C/C(=O)[*:2])NCC(=O)NCC(=O)N[C@@H](Cc1ccccc1)C(=O)O].N.I.A.V.[am]}$$$$V2.0) | 55% | 63%
CC[C@H](C)[C@H](NC(=O)[C@H](CC(N)=O)NC(=O)/C=C/C(=O)NCC(=O)NCC(=O)N[C@@H](Cc1ccccc1)C(=O)O)C(=O)N[C@@H](CC(C)C)C(=O)N[C@H](C(N)=O)C(C)C (HELM PEPTIDE1{[O=C(/C=C/C(=O)[*:2])NCC(=O)NCC(=O)N[C@@H](Cc1ccccc1)C(=O)O].N.I.L.V.[am]}$$$$V2.0) | 68% | 61%
CC[C@H](C)[C@H](NC(=O)[C@H](CC(N)=O)NC(=O)/C=C/C(=O)NCC(=O)NCC(=O)N[C@@H](Cc1ccccc1)C(=O)O)C(=O)N[C@H](C(=O)N[C@H](C(N)=O)C(C)C)C(C)C (HELM PEPTIDE1{[O=C(/C=C/C(=O)[*:2])NCC(=O)NCC(=O)N[C@@H](Cc1ccccc1)C(=O)O].N.I.V.V.[am]}$$$$V2.0) | 39% | 57%
CC(C)C[C@H](NC(=O)[C@H](CC(N)=O)NC(=O)/C=C/C(=O)NCC(=O)NCC(=O)N[C@@H](Cc1ccccc1)C(=O)O)C(=O)N[C@H](C(=O)N[C@H](C(N)=O)C(C)C)C(C)C (HELM PEPTIDE1{[O=C(/C=C/C(=O)[*:2])NCC(=O)NCC(=O)N[C@@H](Cc1ccccc1)C(=O)O].N.L.V.V.[am]}$$$$V2.0) | 52% | 48%
CC(C)C[C@H](NC(=O)[C@@H](NC(=O)[C@H](CC(N)=O)NC(=O)/C=C/C(=O)NCC(=O)NCC(=O)N[C@@H](Cc1ccccc1)C(=O)O)C1CCCCC1)C(=O)N[C@H](C(N)=O)C(C)C (HELM PEPTIDE1{[O=C(/C=C/C(=O)[*:2])NCC(=O)NCC(=O)N[C@@H](Cc1ccccc1)C(=O)O].N.[O=C([C@@H](N[*:1])C1CCCCC1)[*:2]].L.V.[am]}$$$$V2.0) | 69% | 45%
CC(C)[C@H](NC(=O)[C@H](C)NC(=O)[C@@H](NC(=O)[C@H](CC(N)=O)NC(=O)/C=C/C(=O)NCC(=O)NCC(=O)N[C@@H](Cc1ccccc1)C(=O)O)c1ccccc1)C(N)=O (HELM PEPTIDE1{[O=C(/C=C/C(=O)[*:2])NCC(=O)NCC(=O)N[C@@H](Cc1ccccc1)C(=O)O].N.[Phg].A.V.[am]}$$$$V2.0) | 48% | 64%
CC(C)[C@H](NC(=O)[C@@H](NC(=O)[C@@H](NC(=O)[C@H](CC(N)=O)NC(=O)/C=C/C(=O)NCC(=O)NCC(=O)N[C@@H](Cc1ccccc1)C(=O)O)c1ccccc1)C(C)C)C(N)=O (HELM PEPTIDE1{[O=C(/C=C/C(=O)[*:2])NCC(=O)NCC(=O)N[C@@H](Cc1ccccc1)C(=O)O].N.[Phg].V.V.[am]}$$$$V2.0) | 45% | 50%
